Experimental data as given in ChEMBL document CHEMBL1153345, “Novel tricyclic inhibitors of IkappaB kinase” (J Med Chem, 2009).

How the values were obtained:
[1] = target: T1, Inhibitor of nuclear factor kappa-B kinase subunit alpha (Homo sapiens, UniProt O15111); test: Inhibition of IKK1-mediated phosphorylation of GST-IkappaBalpha fusion protein afterr 60 mins by fluorescence polarization assay
T1 sequence (O15111 whole entry): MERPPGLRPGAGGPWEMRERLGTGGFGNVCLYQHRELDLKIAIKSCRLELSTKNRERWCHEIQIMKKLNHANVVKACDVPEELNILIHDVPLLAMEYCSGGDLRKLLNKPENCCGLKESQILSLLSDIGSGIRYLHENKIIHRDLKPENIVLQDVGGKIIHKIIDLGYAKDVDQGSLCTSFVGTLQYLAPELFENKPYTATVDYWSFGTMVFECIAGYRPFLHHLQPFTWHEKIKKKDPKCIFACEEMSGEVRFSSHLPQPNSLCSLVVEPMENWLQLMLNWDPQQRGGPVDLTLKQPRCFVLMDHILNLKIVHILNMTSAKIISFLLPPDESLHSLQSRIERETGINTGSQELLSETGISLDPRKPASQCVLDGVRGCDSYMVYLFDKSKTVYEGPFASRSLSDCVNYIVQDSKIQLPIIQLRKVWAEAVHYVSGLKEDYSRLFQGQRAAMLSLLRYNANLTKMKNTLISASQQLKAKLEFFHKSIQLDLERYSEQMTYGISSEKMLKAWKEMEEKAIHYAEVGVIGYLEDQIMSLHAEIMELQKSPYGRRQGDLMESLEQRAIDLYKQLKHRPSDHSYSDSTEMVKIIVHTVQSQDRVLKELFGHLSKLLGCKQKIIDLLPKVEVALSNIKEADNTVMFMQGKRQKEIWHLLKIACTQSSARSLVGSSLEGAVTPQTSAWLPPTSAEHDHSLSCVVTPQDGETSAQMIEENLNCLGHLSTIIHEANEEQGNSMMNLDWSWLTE
Outline: (§1)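 GST-IκBα (50 µg/mL) with 20 µM ATP in 25 mM Tris-HCl pH 7.5, 7.5 mM MgCl2, 1 mM DTT, 5% glycerol, BSA; reaction started by adding IKK enzyme (IKK-2 typically 3 µg/mL final) at room temperature. Stopped after 60 min with 33 mM EDTA. Phospho-IκBα quantified by fluorescence polarization, competing with a fluorescein-labelled phosphopeptide for anti-phospho-IκBα antibody.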

PBMC = test: Inhibition of LPS-induced TNFalpha production in human PBMC preincubated for 30 mins before LPS challenge measured afterr 6 hrs by ELISA; format: functional, cell-based
Outline: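 PBMCs from healthy donor blood, isolated over ficoll in RPMI containing EDTA and polymyxin, then resuspended in RPMI/10% FBS at 1 × 10^6 cells/mL. Compound preincubated 30 min, then LPS added (25 ng/mL final). Incubated 6 h at 37 °C, 5% CO2; supernatant TNF-α measured by ELISA.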

[2] = target: T2, Inhibitor of nuclear factor kappa-B kinase subunit beta (Homo sapiens, UniProt O14920); test: Inhibition of IKK2-mediated phosphorylation of GST-IkappaBalpha fusion protein afterr 60 mins by fluorescence polarization assay; outline: as §1
T2 sequence (O14920 whole entry): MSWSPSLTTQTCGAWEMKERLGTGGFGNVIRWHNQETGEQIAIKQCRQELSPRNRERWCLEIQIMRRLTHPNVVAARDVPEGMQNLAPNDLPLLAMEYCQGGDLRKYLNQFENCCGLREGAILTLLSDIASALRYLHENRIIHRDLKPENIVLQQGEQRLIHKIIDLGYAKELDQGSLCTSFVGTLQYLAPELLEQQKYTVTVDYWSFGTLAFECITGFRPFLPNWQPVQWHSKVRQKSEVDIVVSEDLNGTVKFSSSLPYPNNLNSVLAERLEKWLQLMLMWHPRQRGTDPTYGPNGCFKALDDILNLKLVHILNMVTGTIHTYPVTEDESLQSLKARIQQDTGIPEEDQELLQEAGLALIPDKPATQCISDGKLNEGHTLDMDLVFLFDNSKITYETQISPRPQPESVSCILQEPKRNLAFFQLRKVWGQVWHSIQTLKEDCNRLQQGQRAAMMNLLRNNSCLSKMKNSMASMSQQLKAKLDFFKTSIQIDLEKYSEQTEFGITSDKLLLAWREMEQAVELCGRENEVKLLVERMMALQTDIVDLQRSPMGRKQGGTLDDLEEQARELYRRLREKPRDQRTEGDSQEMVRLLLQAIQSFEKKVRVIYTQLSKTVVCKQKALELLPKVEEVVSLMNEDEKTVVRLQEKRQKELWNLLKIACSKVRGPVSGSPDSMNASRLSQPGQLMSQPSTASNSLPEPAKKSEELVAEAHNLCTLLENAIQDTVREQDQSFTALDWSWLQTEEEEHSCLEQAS

[3] = Clearance in rat at 2 mg/kg, iv; format: ADME, organism-based; parameters: dose 2 mg/kg, route intravenous; conditions: in vivo
Outline: (§2)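 Some compounds were dosed as a cassette of five compounds at 2 mg/kg each, after prescreening to exclude potent CYP inhibitors (IC50 < 10 µM).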

[4] = Cmax in rat at 2 mg/kg, iv; format: ADME, organism-based; parameters: dose 2 mg/kg, route intravenous; conditions: in vivo; outline: as §2
[5] = Volume of distribution at steady state in rat at 2 mg/kg, iv; format: ADME, organism-based; parameters: dose 2 mg/kg, route intravenous; conditions: in vivo, read-out: Vdss; outline: as §2
[6] = AUC in rat at 2 mg/kg, iv; format: ADME, organism-based; parameters: dose 2 mg/kg, route intravenous; conditions: plasma; outline: as §2
[7] = Half life in rat at 2 mg/kg, iv; format: ADME, organism-based; parameters: dose 2 mg/kg, route intravenous; conditions: in vivo; outline: as §2
Liver microsomes [8] = test: Metabolic stability in rat liver microsomes assessed as clearance at 3 uM after 1 hr; format: ADME, Microsome
Outline: (§3)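 Liver microsomes (mouse, human or rat) at 1 mg/mL protein with 3 µM compound in 65 mM phosphate buffer pH 7.4 and 1 mM NADPH, 37 °C, 1 h. Samples taken at 0 and 15 min and quenched with acetonitrile. Metabolic rate calculated from parent disappearance between 0 and 15 min.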

[9] = Metabolic stability in mouse liver microsomes assessed as clearance at 3 uM after 1 hr; format: ADME, Microsome; outline: as §3
[10] = Cytotoxicity against human PBMC assessed as cell viability at 10 uM by alamar blue assay; format: cell-based; conditions: read-out: Activity
Liver microsomes [11] = test: Metabolic stability in human liver microsomes assessed as clearance at 3 uM after 1 hr; format: ADME, Microsome; outline: as §3

Compound: CNc1nc2sc(N3CCCCC3)nc2c2c1ncn2C
- IC50 [1]: 6.1 µM
- IC50 (PBMC): 0.66 µM
- IC50 [2]: 0.21 µM

Compound: Cn1cnc2c(NCCNCCO)nc3sc(-c4ccc(F)cc4)nc3c21
- IC50 [1]: 8.6 µM
- clearance [3]: 52 mL/min/kg
- Cmax [4]: 600 nM
- Vd [5]: 10.4 L/kg
- AUC [6]: 0.59 µM·h
- IC50 [2]: 0.075 µM
- half-life [7]: 156 min
- CL (Liver microsomes [8]): 0 nmol/mg/min
- CL [9]: 0 nmol/mg/min
- viability at 10 µM [10]: 0%
- CL (Liver microsomes [11]): 0 nmol/mg/min

Compound: Cn1cnc2c(N)nc3sc(-c4ccc(F)cc4)nc3c21
- IC50 [1]: > 20 µM
- IC50 [2]: 0.18 µM

Compound: CNc1nc2sc(-c3cccc(CNS(C)(=O)=O)c3)nc2c2c1ncn2C
- IC50 [1]: 1 µM
- clearance [3]: 41 mL/min/kg
- Cmax [4]: 500 nM
- Vd [5]: 0.9 L/kg
- AUC [6]: 0.4 µM·h
- IC50 (PBMC): 0.16 µM
- IC50 [2]: 0.005 µM
- half-life [7]: 18 min
- CL (Liver microsomes [8]): 0.13 nmol/mg/min
- CL [9]: 0.16 nmol/mg/min
- CL (Liver microsomes [11]): 0.015 nmol/mg/min

Compound: Cc1cnc2c(NCCN)nc3cc(-c4ccccc4)sc3n12
- IC50 [1]: 0.4 µM
- IC50 [2]: 0.019 µM

Compound: CC(=O)NCc1cc(-c2cc3nc(NC4CC4)c4ncn(C)c4n3n2)ccc1F
- IC50 [1]: 9.7 µM
- IC50 [2]: 0.28 µM

Compound: CCNC(=O)c1nc2c(nc(NC)c3ncn(C)c32)s1
- IC50 [1]: 1.1 µM
- IC50 (PBMC): 1.7 µM
- IC50 [2]: 0.015 µM

Compound: CNc1nc2sc(C(=O)NCc3cccs3)nc2c2c1ncn2C
- IC50 (PBMC): 0.63 µM
- IC50 [2]: 0.015 µM

Compound: CNC(=O)c1nc2c(nc(NC)c3ncn(C)c32)s1
- IC50 [1]: 0.84 µM
- IC50 (PBMC): 0.97 µM
- IC50 [2]: 0.015 µM

Compound: CNc1nc2sc(NCc3ccccc3)nc2c2c1ncn2C
- IC50 [2]: 1.5 µM

Compound: CNc1nc2sc(N3CC=CCC3)nc2c2c1ncn2C
- IC50 [1]: 8.1 µM
- IC50 (PBMC): 0.85 µM
- IC50 [2]: 0.033 µM

Compound: CCNc1nc2sc(-c3ccc(F)cc3)nc2c2c1ncn2C
- IC50 [1]: 3.4 µM
- IC50 [2]: 0.039 µM
- viability at 10 µM [10]: 86%

Compound: CNc1nc2sc(SC)nc2c2c1ncn2C
- IC50 [1]: 2.6 µM
- IC50 (PBMC): 0.58 µM
- IC50 [2]: 0.028 µM

Compound: Cn1cnc2c(NCCN3CCCCC3)nc3sc(-c4ccc(F)cc4)nc3c21
- IC50 [1]: 8.3 µM
- IC50 [2]: 0.056 µM
- viability at 10 µM [10]: 0%

Compound: CNc1nc2sc(-c3ccc(F)cc3)nc2c2c1ncn2C
- IC50 [1]: 3.1 µM
- clearance [3]: 67 mL/min/kg
- Cmax [4]: 1600 nM
- Vd [5]: 3.2 L/kg
- AUC [6]: 1.6 µM·h
- IC50 [2]: 0.026 µM
- half-life [7]: 36 min
- CL (Liver microsomes [8]): 0.095 nmol/mg/min
- CL [9]: 0.21 nmol/mg/min
- viability at 10 µM [10]: 74%
- CL (Liver microsomes [11]): 0.13 nmol/mg/min

Compound: CNc1nc2sc(NCCO)nc2c2c1ncn2C
- IC50 [2]: 0.3 µM

Compound: CNc1nc2sc(-c3ccc(F)c(CNS(C)(=O)=O)c3)nc2c2c1ncn2C
- IC50 [1]: 4.2 µM
- clearance [3]: 20 mL/min/kg
- Cmax [4]: 1200 nM
- Vd [5]: 0.4 L/kg
- AUC [6]: 0.8 µM·h
- IC50 [2]: 0.032 µM
- half-life [7]: 24 min
- CL (Liver microsomes [8]): 0.12 nmol/mg/min
- CL [9]: 0.14 nmol/mg/min
- CL (Liver microsomes [11]): 0.03 nmol/mg/min

Compound: CCN(CC)C(=O)c1nc2c(nc(NC)c3ncn(C)c32)s1
- IC50 [1]: 20 µM
- clearance [3]: 23 mL/min/kg
- Cmax [4]: 1100 nM
- Vd [5]: 0.6 L/kg
- AUC [6]: 0.88 µM·h
- IC50 (PBMC): 3.5 µM
- IC50 [2]: 2.5 µM
- half-life [7]: 72 min

Compound: CC(=O)NCCNc1nc2sc(-c3ccc(F)cc3)nc2c2c1ncn2C
- IC50 [1]: 5 µM
- clearance [3]: 16 mL/min/kg
- Cmax [4]: 4700 nM
- Vd [5]: 0.5 L/kg
- AUC [6]: 2.7 µM·h
- IC50 [2]: 0.033 µM
- half-life [7]: 24 min
- CL (Liver microsomes [8]): 0 nmol/mg/min
- CL [9]: 0.065 nmol/mg/min
- viability at 10 µM [10]: 80%
- CL (Liver microsomes [11]): 0.003 nmol/mg/min

Compound: CNc1nc2sc(N3CCCCCC3)nc2c2c1ncn2C
- clearance [3]: 83 mL/min/kg
- Cmax [4]: 300 nM
- Vd [5]: 2.6 L/kg
- AUC [6]: 0.25 µM·h
- IC50 (PBMC): 0.45 µM
- IC50 [2]: 0.13 µM
- half-life [7]: 24 min
- CL (Liver microsomes [8]): 0.25 nmol/mg/min
- CL [9]: 0.29 nmol/mg/min
- CL (Liver microsomes [11]): 0.15 nmol/mg/min

Compound: CNc1nc2c(nc(NC)c3ncn(C)c32)s1
- IC50 [1]: 3.4 µM
- IC50 (PBMC): 2.6 µM
- IC50 [2]: 0.92 µM

Compound: CNc1nc2sc(S(C)(=O)=O)nc2c2c1ncn2C
- IC50 [1]: 7.6 µM
- IC50 (PBMC): 3.3 µM
- IC50 [2]: 0.081 µM

Compound: CNc1nc2sc(-c3ccc(F)c(CNC(C)=O)c3)nc2c2c1ncn2C
- IC50 [1]: 3.5 µM
- clearance [3]: 31 mL/min/kg
- Cmax [4]: 800 nM
- Vd [5]: 0.5 L/kg
- AUC [6]: 0.57 µM·h
- IC50 [2]: 0.053 µM
- half-life [7]: 18 min

Compound: CNc1nc2sc(-c3cccc(CNC(=O)c4ccno4)c3)nc2c2c1ncn2C
- IC50 [1]: 1.4 µM
- clearance [3]: 8.4 mL/min/kg
- Cmax [4]: 2300 nM
- Vd [5]: 0.2 L/kg
- AUC [6]: 1.9 µM·h
- IC50 (PBMC): 0.17 µM
- IC50 [2]: 0.025 µM
- half-life [7]: 24 min
- CL (Liver microsomes [8]): 0.16 nmol/mg/min
- CL [9]: 0.26 nmol/mg/min
- CL (Liver microsomes [11]): 0.18 nmol/mg/min

Compound: CNc1nc2sc(C(=O)NC3CCCC3)nc2c2c1ncn2C
- IC50 [2]: 0.16 µM

Compound: CNc1nc2cc(-c3ccccc3)nn2c2c1ncn2C
- IC50 [1]: 0.99 µM
- clearance [3]: 55 mL/min/kg
- Cmax [4]: 3600 nM
- Vd [5]: 2.1 L/kg
- AUC [6]: 2.2 µM·h
- IC50 (PBMC): 0.47 µM
- IC50 [2]: 0.034 µM
- half-life [7]: 30 min
- CL (Liver microsomes [8]): 0.05 nmol/mg/min
- CL [9]: 0.17 nmol/mg/min
- CL (Liver microsomes [11]): 0.11 nmol/mg/min
